Among the data in ChEMBL document CHEMBL1629542, “Epigallocatechin gallate inactivates clinical isolates of herpes simplex virus” (Antimicrob Agents Chemother, 2008) are FC values, retold here.

The subject of one test is Human alphaherpesvirus 2. The test is described as follows: Antiviral activity against Human herpesvirus 2 strain 333 infected in African green monkey CV1 cells assessed as log reduction in viral titer at 100 uM. Format: functional, CV-1. In a few lines: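 Lab strain HSV-2 333 was grown and titrated either in CV-1 cells or in Vero cells. Virus was incubated with 100 μM EGCG for 60 min, then titrated as tenfold dilutions for 5 days at 37°C with CPE scoring. Reed-Muench TCID50 of treated versus control virus gave the titer decrease. Mean of three experiments.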

In a further test the test system is Human alphaherpesvirus 1. The test can be described thus: Antiviral activity against Human herpesvirus 1 F1 infected in African green monkey Vero cells assessed as log reduction in viral titer at 100 uM.

SMILES strings stand for the structures.

Take `O=C(O[C@@H]1Cc2c(O)cc(O)cc2O[C@H]1c1cc(O)c(O)c(O)c1)c1cc(O)c(O)c(O)c1` [GALLOCATECHIN GALLATE]: the FC with Human alphaherpesvirus 2 is 4; with Human alphaherpesvirus 1 it was 3.5. `O=C(O[C@@H]1Cc2c(O)cc(O)cc2O[C@@H]1c1ccc(O)c(O)c1)c1cc(O)c(O)c(O)c1` [EPICATECHIN GALLATE]: the FC entry in the test with Human alphaherpesvirus 2 is reported as “>=1”.
